Source: PubChem BioAssay
Records with an inconclusive call do not appear.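 The calls were made as follows, unless noted: active = growth inhibition above 25% in both replicates, a cutoff set 3 SD above the mean; inconclusive = above 25% in only one replicate; inactive = the rest.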

Legend:
[1] = OD615 S. cerevisiae growth inhibition, permissive medium, pilot counter-assay, permissive growth control for S. cerevisiae lifespan shortening project (AID 705); details: OD615, 24 h, at 10 µM, active compounds read high
Summary of the method: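 assay system = Saccharomyces cerevisiae strain carrying genetically modified DeaD replicative-lifespan system | technique = absorbance (optical density) at 615 nm | buffer or medium = permissive raffinose/galactose medium | timing = cells pre-grown 4 h, then 24 h compound exposure, 30 °C humidified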

[2] = Restrictive medium S. cerevisiae growth inhibition, OD615, pilot screen of yeast lifespan reduction project, restrictive growth control (AID 706;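 active = growth inhibition above a set limit, 3 SD over mean compound inhibition, in both replicates, cut at about 43% in these data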;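 also: modified DeaD lifespan yeast strain shifted to restrictive glucose medium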); details: OD615, 48 h, at 10 µM, active compounds read high
Summary of the method: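 System: modified S. cerevisiae. Buffer or medium: CSMM-D glucose medium. Incubation: 4 h pre-growth plus 48 h compound exposure, 30 °C. Detection: absorbance (optical density) measured at 615 nm.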

[3] = viability gain of MRP-1-high H69AR cells under doxorubicin, pilot screen, MRP-1 activator project, CellTiter-Glo, duplicate (AID 807;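 active = viability increase at or above a cutoff of the median across tested compounds plus 3 SD, cut at about 8.5% in these data, passing the limit was not always enough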;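 also: compound pretreatment 18-22 h then 72 h combined with doxorubicin; 0% = doxorubicin alone and 100% = vehicle without doxorubicin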); details: H69AR viability with doxorubicin, CellTiter-Glo luminescence; at 10 µM; active compounds read high
[4] = growth suppression of PTEN-deleted HCT116, pilot screen, cell-based, HCT116 clonal line, CellTiter-Glo (AID 824;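 active = viability at or below 27.92% in each of two runs, the all-compound median minus 4 SD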;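 also: 0% = 20 µM Hyamine control and 100% = vehicle cell control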); details: 60 h, at 10 µM, active compounds read low
[5] = inhibitors of the yeast RAM network, pilot screen, dse1pr::URA3 reporter, 5-FOA selection (AID 869;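 active = inhibition over a set limit, the all-compound mean plus 3 SD, in both replicate runs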;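 also: 0% = DMSO wells with no growth and 100% = 10 µM 1-NA-PP1 with full growth; RAM network block rescues cells from 5-FOA so hits raise OD615 growth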); details: S. cerevisiae dse1pr::URA3 5-FOA growth, OD615, 2 d; at 10 µM; active compounds read high; strain carries analog-sensitive mutant Cbk1 kinase
[6] = RAM signaling pathway blockade in yeast – S. cerevisiae, Pdr1DBD-CYC8 efflux-inhibited sensitized strain, primary screen (AID 1298;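 active = RAM network inhibition above 8.4% in each of two replicates, 3 SD over the compound average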;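 also: 0% = DMSO untreated cells without growth and 100% = 10 µM 1-NA-PP1 full growth; higher means more yeast growth rescued from 5-FOA killing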); details: S. cerevisiae cbk1-as DSE1-URA3 strain, 5-FOA growth OD615, 2 d; at 50 µM; active compounds read high

COc1cc2c(cc1OC)C(c1cccs1)NCC2 (centres undefined)
inactive: growth inhibition [1] -10.4% | growth inhibition [2] -8.06% | viability increase [3] -3.87% | viability [4] 92.6% | inhibition [5] 0.41% | RAM network inhibition [6] 4.46%

CCSc1nsc(SCC)c1C(N)=O
inactive: growth inhibition [1] -3.27% | growth inhibition [2] -11.2% | viability increase [3] -1.55% | viability [4] 102% | inhibition [5] 0.83% | RAM network inhibition [6] 1.14%

O=C(Cc1ccc(Cl)cc1)Nc1ccccc1CO
inactive: growth inhibition [1] 0.105% | growth inhibition [2] -1.33% | viability increase [3] 0.18% | viability [4] 101% | inhibition [5] 0.45% | RAM network inhibition [6] 5.48%

NC(=O)CNC1CC(=O)N(CCc2ccccc2)C1=O (centres undefined)
inactive: growth inhibition [1] 2.06% | growth inhibition [2] 4.79% | viability increase [3] -2.49% | viability [4] 98.5% | inhibition [5] 0.77% | RAM network inhibition [6] 1.69%
